Source: PubChem BioAssay (The Scripps Research Institute Molecular Screening Center)
Rows were chosen to be rich in hits. Some 0.55% of all compounds tested hit in one or more screens of this group.
zfTRPN1 agonist: zebrafish TRPN1 (NompC) channel agonism | HEK293 zebrafish TRPN1-YFP, Fluo-8 calcium fluorescence; 100% = response to 87 µM carbachol | activation, % at 3 µM | actives 0.18% (n = 220,000) | AID 1424;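 active = activation above its plate's cutoff, the mean activation of test wells on that plate plus 3 SD, cut at about 19% in these data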;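 note: 0% = DMSO alone and 100% = 87 µM carbachol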
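System: zebrafish TRPN1-YFP in HEK293 cells / Dosing: 3 µM single point / Timing: dye loading 1 h at 37 °C, then 30 min room temperature / Signal: Fluo-8 calcium fluorescence, excitation 470-495 nm, emission 515-575 nm / Read-out basis: percent activation from peak over basal fluorescence ratio, control-normalized / Control set: high carbachol 87 µM, low DMSO alone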
OXTR potentiator: potentiates the human oxytocin receptor response; P30559; CHO-OTR cells, Fluo-8 calcium fluorescence, potentiator mode; 0% = oxytocin EC15, 100% = EC100; activation, % at 3 µM; actives 0.061% (n = 320,000);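 active = activation above that plate's cutoff, the mean activation of tested compounds plus 3 SD, cut at about 6.6% in these data, passing the limit was not always enough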;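 note: 100% uses oxytocin at 75 nM as the full agonist control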
Target sequence (P30559 whole entry, looked up): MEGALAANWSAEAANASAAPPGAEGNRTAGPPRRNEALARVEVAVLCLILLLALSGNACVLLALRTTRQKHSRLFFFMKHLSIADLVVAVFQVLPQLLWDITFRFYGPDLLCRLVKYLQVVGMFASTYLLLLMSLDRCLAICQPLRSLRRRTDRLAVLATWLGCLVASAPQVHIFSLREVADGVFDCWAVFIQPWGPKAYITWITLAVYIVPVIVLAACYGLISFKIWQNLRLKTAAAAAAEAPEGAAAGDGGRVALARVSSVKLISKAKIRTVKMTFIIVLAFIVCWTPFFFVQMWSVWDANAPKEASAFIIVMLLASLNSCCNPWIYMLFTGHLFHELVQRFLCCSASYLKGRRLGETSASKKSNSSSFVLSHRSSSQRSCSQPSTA
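Assay system: CHO cell line stably expressing human OTR | Also added: Oxytocin at about EC15, sub-maximal agonist stimulus | Times: Compound 6 min at room temperature before oxytocin, 100 s read | Measured by: Fluo-8 intracellular calcium fluorescence, ex 470-495, em 515-575 nm | Controls: EC15 oxytocin alone as 0%, 75 nM oxytocin as 100%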
V1aR counter: activates human V1a receptor in oxytocin agonist counter-screen. activation, % at 3 µM. P37288. CHO-V1R cells, Fluo-8 calcium fluorescence, agonist mode; 0% DMSO, 100% 3 nM vasopressin. actives 0.25% (n = 320,000);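 active = activation above the mean activation of all tested compounds plus 3 SD, per screening run, cut at about 20% in these data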;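 note: signal is peak over basal fluorescence ratio across a 100 second FLIPR read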
TRPML3 agonist: human mucolipin-3 channel agonism. actives 0.29% (n = 220,000). AID 1448. HEK293 TRPML3-YFP, Fluo-8 calcium fluorescence; 100% = the carbachol control signal. Q8TDD5. activation, % at 3 µM;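 active = activation above its plate's cutoff, the mean activation of the plate's test wells plus 3 SD, cut at about 12% in these data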;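 note: 0% = DMSO only wells and 100% = carbachol wells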
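system = HEK293 cells stably carrying human TRPML3-YFP | doses = one concentration, 3 µM nominal, 0.3% DMSO | timing = dye loading 1 h 37 °C then 30 min ambient, 125 s read | detection = Fluo-8 calcium dye fluorescence, ex 470-495, em 515-575 nm | benchmarks = high control carbachol 87 µM, low control DMSO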
OXTR agonist: human OXTR agonism. CHO-OTR cells, Fluo-8 calcium fluorescence; normalized: DMSO 0%, oxytocin 100%. activation, % at 3 µM. actives 0.32% (n = 320,000). AID 2435;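 active = activation above the mean of all tested compounds plus 3 SD, cutoff set per screening run, cut at about 20% in these data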;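 note: peak over basal fluorescence ratio from a 100 s FLIPR kinetic read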
TRPN1 ag 2: zebrafish TRPN1 agonism as TRPML3 agonist counter-screen | actives 10% (n = 310) | shares compounds with TRPML3 agonist | AID 1525 | activation, % at 3 µM | HEK293 zebrafish TRPN1-YFP, Fluo-8 calcium fluorescence; scaled: carbachol wells 100%, DMSO wells 0%;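 active = mean activation over replicates above a set limit taken from the earlier TRPN1 channel primary screen, cut at about 19% in these data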;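 note: 100% = carbachol and 0% = 0.3% DMSO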
TRPML3 ag conf: confirmation of human TRPML3 channel agonists | shares compounds with TRPML3 agonist | activation, % at 3 µM | actives 80% (n = 310) | HEK293 TRPML3-YFP, Fluo-8 calcium fluorescence; 100% set by carbachol, 0% by DMSO | AID 1526;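 active = activation above a set limit derived from the earlier primary screen, cut at about 12% in these data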
OXTR ag confirm: confirmation of human oxytocin receptor agonists | shares compounds with OXTR agonist | CHO-OTR cells, Fluo-8 calcium fluorescence, agonist | activation, % at 3 µM | actives 20% (n = 390);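 active = mean activation above about 20% derived from the earlier single-dose screen, limit read from the data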;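 note: peak over minimum fluorescence ratio per well during a 100 second FLIPR read; 0% = DMSO alone and 100% = oxytocin high control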
V1R ag counter 3x: V1R agonism in triplicate, counter-screen for OXTR agonists; activation, % at 3 µM; shares compounds with OXTR agonist; actives 10% (n = 390); CHO-V1R cells, Fluo-8 calcium fluorescence, agonist;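 active = mean activation over triplicate exceeds the hit threshold set in the earlier primary screen, cut at about 20% in these data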;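 note: peak over basal fluorescence ratio within a 100 second read; 0% = DMSO alone and 100% = 3 nM vasopressin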
An asterisk follows results filed as active.

What do the screens show for `O=C1CCCN1CC#CCN1CCCC1`?
zfTRPN1 agonist: 3; OXTR potentiator: -12; V1aR counter: 0; TRPML3 agonist: 27*; OXTR agonist: 1; TRPN1 ag 2: 6; TRPML3 ag conf: 35*

What do the screens show for `CC(C)=CCc1c(O)cc2c(c1O)C(=O)CC(c1ccc(O)cc1)O2` (stereo not given)?
OXTR potentiator: -8; V1aR counter: 14; OXTR agonist: 17

What do the screens show for `COc1cc2c(c(OC)c1)C(=O)OC(C)CCCC(=O)CCCCC2` (stereo not given)?
OXTR potentiator: -6; V1aR counter: -1; OXTR agonist: -2

How did CC/C(=N\N1CCCCCC1)c1c(O)n(-c2ccc(C)cc2)c(=O)[nH]c1=O do in these assays?
zfTRPN1 agonist: 1; OXTR potentiator: -11; V1aR counter: 1; TRPML3 agonist: 1; OXTR agonist: -2

What do the screens show for `CN1/C(=C\C=C\C2=[N+](C)c3ccc4ccccc4c3C2(C)C)C(C)(C)c2ccccc21`?
zfTRPN1 agonist: 24*; OXTR potentiator: -24; V1aR counter: 59*; TRPML3 agonist: 29*; OXTR agonist: 81*

How did FC(F)(F)c1cccc(C2NCc3ccccc3-n3cccc32)c1 (stereo not given) do in these assays?
OXTR potentiator: -21; V1aR counter: 0; OXTR agonist: -2

Results for CCCCn1c(=O)c(C(=O)NCc2ccccc2Cl)c(O)c2ccccc21 ?
OXTR potentiator: -23; V1aR counter: 0; OXTR agonist: 38*; OXTR ag confirm: 0; V1R ag counter 3x: 1

How did CC1(C)CSC(=NCc2ccccc2)N1 do in these assays?
zfTRPN1 agonist: 61*; OXTR potentiator: -16; V1aR counter: 14; TRPML3 agonist: 58*; OXTR agonist: 16

How did Cc1nc2cc(C(F)(F)F)ccc2n1C1CCN(Cc2nnnn2Cc2ccc3c(c2)OCO3)CC1 do in these assays?
zfTRPN1 agonist: 4; OXTR potentiator: -22; V1aR counter: 5; TRPML3 agonist: 2; OXTR agonist: 5

Results for O=C1NC(=O)N(Cc2ccc(F)cc2)C(=O)/C1=C\c1ccoc1 ?
zfTRPN1 agonist: 13; OXTR potentiator: -23; V1aR counter: 29*; TRPML3 agonist: 9; OXTR agonist: 31*

Results for CCCCCn1c(=O)c(C(=O)Nc2ccccc2C)c(O)c2ccccc21 ?
OXTR potentiator: -6; V1aR counter: 0; OXTR agonist: -1

How did COC(=O)C1=C(c2ccc(S(C)(=O)=O)cc2)C[C@@H]2CC[C@H]1N2C(=O)NCc1ccccc1 do in these assays?
OXTR potentiator: -4; V1aR counter: -1; OXTR agonist: 0

What do the screens show for `O=C1NC(=O)N(c2ccc(Cl)cc2)C(=O)/C1=C\c1ccc(Sc2nc3ccccc3[nH]2)o1`?
zfTRPN1 agonist: 22*; OXTR potentiator: -16; V1aR counter: 36*; TRPML3 agonist: 12*; OXTR agonist: 29*

How did Cc1nc2cc(C(F)(F)F)ccc2n1C1CCN(Cc2nnnn2Cc2cccs2)CC1 do in these assays?
zfTRPN1 agonist: 6; OXTR potentiator: -12; V1aR counter: 37*; TRPML3 agonist: 4; OXTR agonist: 33*

Results for COC(=O)C(O)(c1ccc(NC(=S)NC(=O)c2ccccc2)cc1)C(F)(F)F (stereo not given) ?
zfTRPN1 agonist: 3; OXTR potentiator: -7; V1aR counter: 3; TRPML3 agonist: 1; OXTR agonist: 3

How did CCCCCCn1c(=O)c(C(=O)Nc2ncccc2C)c(O)c2ccccc21 do in these assays?
OXTR potentiator: -21; V1aR counter: 46*; OXTR agonist: 38*

How did CCOC(=O)c1ccc(NC(=O)c2c(O)[nH]c(=O)[nH]c2=O)cc1 do in these assays?
zfTRPN1 agonist: 308*; OXTR potentiator: -15; V1aR counter: 1; TRPML3 agonist: 247*; OXTR agonist: 1

Results for COC(=O)C1=C(c2ccc(OC(F)(F)F)cc2)C[C@@H]2CC[C@H]1N2C(=O)NCCOc1ccccc1 ?
OXTR potentiator: -1; V1aR counter: 1; OXTR agonist: 0

How did CC(=NCCCn1ccnc1)c1c(O)n(-c2ccccc2)c(=O)[nH]c1=O do in these assays?
zfTRPN1 agonist: 2; OXTR potentiator: -2; V1aR counter: 0; TRPML3 agonist: 0; OXTR agonist: 1

What do the screens show for `CCCCn1c(=O)c(C(=O)Nc2ncccc2C)c(O)c2ccccc21`?
OXTR potentiator: -11; V1aR counter: 39*; OXTR agonist: 36*

Results for CN1/C(=C\C=C2C(=O)NC(=O)NC2=O)C(C)(C)c2ccccc21 ?
zfTRPN1 agonist: 42*; OXTR potentiator: -14; V1aR counter: 32*; TRPML3 agonist: 17*; OXTR agonist: 25*

Results for O=C1/C(=C\c2ccccc2)C2OCC=C3CN4CCC56c7ccccc7N1C5C2C3CC46 (stereo not given) ?
zfTRPN1 agonist: 4; OXTR potentiator: -5; V1aR counter: 14; TRPML3 agonist: 2; OXTR agonist: 20*

How did CCOc1ccc(NC(=O)c2c(O)[nH]c(=O)[nH]c2=O)cc1 do in these assays?
OXTR potentiator: -1; V1aR counter: 0; OXTR agonist: -1

How did CCCCN1C(=O)NC(=O)C2(Cc3c(nc4c(C)cccn4c3=O)N3CCc4ccccc4C32)C1=O (stereo not given) do in these assays?
zfTRPN1 agonist: -1; OXTR potentiator: -24; V1aR counter: 8; TRPML3 agonist: 0; OXTR agonist: 6

What do the screens show for `O=C1CC2OCC=C3CN4CCC56c7cc([N+](=O)[O-])ccc7N1C5C2C3CC46` (stereo not given)?
zfTRPN1 agonist: -1; OXTR potentiator: 4; V1aR counter: 0; TRPML3 agonist: 0; OXTR agonist: 0

How did CNc1ccc2oc(C[C@H]3O[C@@]4(CC[C@H]3C)O[C@H]([C@H](C)C(=O)c3ccc[nH]3)[C@H](C)C[C@H]4C)nc2c1C(=O)O do in these assays?
OXTR potentiator: -26; V1aR counter: 15; OXTR agonist: 75*; OXTR ag confirm: 122*; V1R ag counter 3x: 134*
